High-throughput results: PubChem BioAssay, several laboratories
SUMO Mot1 rescue: inhibitors of SUMOylation pathway: yeast Mot1-301 growth rescue | growth rescue, % at 18.8 µM | 320,000 tested, 1% active | S. cerevisiae Mot1-301 growth rescue, ATP luminescence, 38.5C; percent above DMSO median, 100 means doubled;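 active = every valid replicate shows activation above 250% relative to neutral control wells; inactive = the rest, any valid replicate at or below 250%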;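 note: OY570 slx delta 5 strain wells were the positive control but not used for scaling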
IMP-1 inh: blocks Pseudomonas aeruginosa IMP-1 metallo-beta-lactamase | purified IMP-1, nitrocefin hydrolysis, epi-absorbance fluorescence | inhibition, % at 5.6 µM | 290,000 tested, 0.45% active;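 active = inhibition above the mean plus 3 SD of all compounds in the same screening run, cut at about 4.5% in these data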;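 note: 0% = IMP-1 with DMSO and 100% = DMSO wells lacking enzyme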
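Test system: recombinant IMP-1 enzyme, purified / Medium: HEPES buffer pH 7.1 with ZnSO4 and Brij 35 / Doses: single dose, 5.6 µM / Times: 25 °C, 15 min preincubation, 25 min reaction / Detection: Epi-absorbance via hydrolysed-nitrocefin quenching of white-plate fluorescence, 480/530 nm, EDTA stop / Evaluation: percent inhibition from optical density relative to buffer-blank wells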
PolyA inh: inhibitors of polyadenylation in S. cerevisiae; S. cerevisiae SKY197-pL101 polyadenylation reporter, beta-gal luminescence; efflux-impaired pdr1/pdr3 knockout yeast; score 100 = 6 SD above DMSO; activity score, % at 12 µM; 300,000 tested, 0.02% active;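 active = lowest replicate activity score at least 50, where 100 means six control SD above control mean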;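 note: yeast exposed to compound for 9 h at 30 °C; higher score means more reporter readthrough which indicates perturbed polyadenylation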
VIM-2 inh: blocks Pseudomonas aeruginosa VIM-2 metallo-beta-lactamase. 290,000 tested, 0.89% active. inhibition, % at 5.6 µM. purified VIM-2, nitrocefin hydrolysis, epi-absorbance fluorescence;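 active = inhibition above the mean of all tested compounds plus 3 SD, cutoff set per screening run, cut at about 7.5% in these data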;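 note: red hydrolysis product quenches plate fluorescence so inhibitors raise well fluorescence; 0% = enzyme with DMSO and 100% = DMSO without enzyme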
NALP1 inh: NALP1 inhibition. S. cerevisiae NALP1/ASC/caspase-1 growth, X-gal OD620, 72 h. inhibition, % at 10 µM. 280,000 tested, 0.61% active. AID 2071; in the data active = inhibition mostly above about 24%, no sharp cut-off; inactive = mostly below about 32%
NALP3 yeast inh: inhibitors of NALP3 inflammasome in yeast; Yeast reconstituted NLRP3/ASC/caspase-1, beta-gal luminescence, 24 h; inhibition, % at 10 µM; 330,000 tested, 0.39% active;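 active = inhibition of 50% or more; inactive = inhibition below 50%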;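 note: plate controls were induced DMSO wells for no effect and uninduced yeast grown without galactose for full effect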
NALP3 confirm: confirmation of NALP3 inhibitors in yeast | shares compounds with NALP3 yeast inh | yeast expressing human NALP3, luminescence | inhibition, % at 10 µM | 1,300 tested, 81% active | AID 435006; in the data active = inhibition above about 48%
Casp1 ASC ctr: counter-screen for NALP3 inhibitors: yeast caspase-1-ASC; yeast expressing Caspase-1-ASC, luminescence counter screen; inhibition, % at 10 µM; shares compounds with NALP3 yeast inh; 1,000 tested, 66% active
NALP3 yeast rt: retest-confirmed inhibitor of NALP3 in yeast | shares compounds with NALP3 yeast inh | yeast expressing human NALP3, luminescence read-out | inhibition, % at 10 µM | 1,000 tested, 53% active | AID 488794
Starred values were filed as active, the others as inactive; x = no result shown. Compounds with a hit are over-represented: about 2.9% of the library has one in this group of screens. Cut-off read from the data, not from the text of the source, unless noted: active = inhibition above about 50%; inactive = the rest.

SMILES	SUMO Mot1 rescue	IMP-1 inh	PolyA inh	VIM-2 inh	NALP1 inh	NALP3 yeast inh	NALP3 confirm	Casp1 ASC ctr	NALP3 yeast rt
Cc1cccc(NC(=O)c2ccccc2O)c1C	1.8	-3.5	14.6	-1.8	12.2	56.9*	56.8*	52.3*	58.8*
C#CCNC(=O)C1=C[C@H](C2CCCCC2)C[C@H](OCc2ccc(CO)cc2)O1	6.9	-1.7	-6.5	-2.1	-41.0	54.3*	53.8*	50.7*	33.2
CN1CCN(S(=O)(=O)c2ccc(SCCOc3ccc(Cl)cc3)nc2)CC1	250.8	x	x	x	x	73.7*	74.3*	22.9	17.9
Cc1nc2c3ccccc3nc(NNC(=O)CCC(=O)NCCN3CCN(c4ccccc4F)CC3)n2n1	20.4	-3.1	-0.6	-4.3	32.3	52.2*	75.8*	53.5*	71.2*
COc1cc(CNCc2ccc(C)cc2)cc(OC)c1OC	80.0	-2.4	-2.2	-2.0	-5.7	12.0	x	x	x
CCC1Oc2ccccc2N(CC(=O)NCCCN2CCN(c3ccc(OC)cc3)CC2)C1=O (stereo unspecified)	11.9	-1.1	8.0	-1.3	16.8	8.3	x	x	x
Cc1ccc(C(=O)Nc2cccc(C(F)(F)F)c2)cc1NC(=O)c1[nH]cnc1C(N)=O	0.0	x	x	x	x	-0.4	x	x	x
Cc1ccc(/C=C2\SC(=S)N(c3cccnc3)C2=O)cc1	-10.7	-1.7	15.6	0.1	12.8	54.1*	23.7	x	x
O=c1oc2ccccc2cc1-c1ccc(O)cc1	1.1	-1.9	-13.1	-0.8	27.1	51.5*	49.0	x	x
O=C(Nc1cccc(Cl)c1)C1CCCCC1	3.8	x	x	x	x	50.5*	54.9*	38.0	38.2
Cc1nc(SCC(=O)NCc2ccco2)c2c3c(sc2n1)CCCC3	x	-3.5	-25.6	1.4	4.8	46.1	x	x	x
CCCS(=O)(=O)N1CCN(CC2CC3C=CC2C3)CC1 (stereo unspecified)	-0.5	-5.5	x	-1.6	4.2	2.2	x	x	x
Cc1ccc(CCC(=O)Nc2ccc(C)c(C)c2)o1	-26.2	-0.5	-19.5	-0.2	20.3	33.3	x	x	x
CSc1nc2sc3c(c2c(=O)n1C)CCCC3	-11.3	-1.4	-43.6	-0.6	4.9	16.9	x	x	x
O=C1/C(=C/c2cccnc2)SC(=S)N1CCc1ccccc1	-10.4	-1.0	-8.4	-1.6	-1.4	50.0*	13.6	x	x
CCN(CC)CCNC(=O)Cn1nc(-c2ccccc2)c2ccccc2c1=O	5.4	-2.1	11.8	-2.1	5.2	25.5	x	x	x
Cc1cccc(NC(=O)c2cnc3sccn3c2=O)c1	115.5	-3.5	6.0	-3.4	1.1	56.4*	66.2*	52.2*	46.0
CCN=C1SC(CC(=O)Nc2sc(C)c(C)c2C(=O)OC)C(=O)N1CC (stereo unspecified)	2.2	-2.4	-4.3	-3.1	9.0	55.6*	64.3*	63.5*	52.2*
O=C(CNC(=O)c1ccccc1Br)N/N=C\c1cc([N+](=O)[O-])cc(Br)c1O	25.0	-2.0	-41.4	-0.9	-6.1	50.8*	36.9	22.6	35.5
O=C(c1ccc2c(=O)n(Cc3ccco3)c(=S)[nH]c2c1)N1CCN(Cc2ccccc2)CC1	26.3	-1.8	-15.9	-1.5	-4.6	-1.5	x	x	x
O=C(c1ccc2c(=O)n(Cc3ccccc3)c(=S)[nH]c2c1)N1CCOCC1	-2.1	-1.4	-20.8	-3.6	-10.9	17.5	x	x	x
C[C@@H]1CC[C@@]23COC(=O)C2=CCC[C@@H]3[C@@]1(C)CC/C(=C/CO)CO	-18.7	x	x	x	x	-52.0	x	x	x
Cc1ccc(Sc2ccc(NC(=O)CCl)cc2)c(C)c1	29.4	-1.1	-58.9	1.0	36.8	58.5*	69.5*	78.4*	58.4*
CCCSc1ccc2nc(-c3ccccc3)cn2c1	-49.2	-2.9	-58.6	-1.2	68.2	51.3*	60.9*	72.2*	60.8*
N#Cc1nc(COc2ccccc2)oc1N1CCCCCC1	7.1	-5.3	-5.8	-3.0	-13.0	51.5*	71.0*	49.8	37.2
SMILES	SUMO Mot1 rescue	IMP-1 inh	PolyA inh	VIM-2 inh	NALP1 inh	NALP3 yeast inh	NALP3 confirm	Casp1 ASC ctr	NALP3 yeast rt
CC(NC(=O)CNC(=O)C1CCCCC1)c1cccc(Cl)c1 (stereo unspecified)	-5.2	0.3	2.5	-2.0	2.4	17.7	x	x	x
CC(=O)Oc1ccccc1C(=O)Nc1ccccc1	129.9	x	0.6	x	x	52.1*	68.3*	33.4	44.8
COc1ccc2c(=O)c(-c3nc(C)cs3)coc2c1	-0.8	0.0	-5.6	-3.1	x	76.8*	54.0*	68.5*	65.8*
CCOc1ccc2nc(SC3CC(=O)N(c4ccc(OC)cc4OC)C3=O)sc2c1 (stereo unspecified)	26.3	-3.5	-1.7	-2.9	9.1	20.4	x	x	x
O=S(=O)(c1ccc(Cl)s1)N1CCN(CCc2ccccc2)CC1	-21.1	-0.7	-14.6	1.3	17.5	60.0*	76.3*	63.0*	53.2*
O=C(Nc1ccc2c(c1)OCO2)Nc1ccccn1	-18.5	-4.5	-4.6	-2.6	21.9	53.0*	61.2*	x	x
C=C(C)COc1ccc2c(C)c(CC(=O)OC)c(=O)oc2c1C	7.1	-2.3	x	-0.1	9.0	66.3*	77.9*	83.0*	79.8*
COc1ccc(C(=O)NC2CCSc3ccccc32)cc1F (stereo unspecified)	-16.4	-1.4	10.4	1.8	14.2	26.3	x	x	x
COc1ccc(C(=O)/C=C2/C(=O)Nc3ccccc32)c(OC)c1	258.1	-2.1	6.8	1.7	-49.5	68.6*	81.5*	76.0*	79.8*
O=C(/C=C/c1ccncc1)c1cc(Cl)ccc1O	30.4	-2.6	-7.7	-2.3	23.8	12.8	x	x	x
Cc1ccc(CNc2cnn(C34CC5CC(CC(C5)C3)C4)c(=O)c2Cl)cc1	178.3	-2.0	-34.4	-4.4	26.1	52.8*	48.9*	5.7	25.4
CN(C)Cc1c(C(=O)N/N=C/CCc2ccccc2)nnn1-c1nonc1N	-21.9	-1.6	-1.3	0.3	25.1	13.5	x	x	x
CN(C(=O)COC(=O)c1ccc2ccccc2n1)C1CCCCC1	-7.5	x	x	x	x	-26.1	x	x	x
Cc1ccccc1-c1ccc(Nc2ccc(N3CCOCC3)cc2)nn1	1.1	-2.6	-21.1	-3.2	21.3	63.7*	73.7*	59.5*	61.5*
CC(C)(C)C(=O)Nc1ccc(N=Nc2ccccc2)cc1	-0.2	-5.1	-13.4	-5.2	-6.5	53.0*	64.8*	49.6	38.9
Cc1ccc(C(C)NC(=S)NC2CCCCC2)c(C)c1 (stereo unspecified)	-9.9	-1.2	20.5	-2.6	12.2	21.7	x	x	x
COc1ccc(-c2cc3nc4ccccc4n3c(N)c2C#N)cc1	239.4	-3.2	13.7	0.3	8.5	68.3*	47.3	14.8	5.9
O=C(COc1ccc(Cl)cc1)Nc1cccc(-c2ccc(N3CCOCC3)nn2)c1	10.5	x	19.3	x	x	61.3*	75.0*	49.0	45.5
COc1ccc(CC(=O)Oc2ccc(F)cc2)cc1	-9.3	-0.9	-14.8	0.1	12.9	7.3	x	x	x
